Legend:
H4 [1] = assay: Tested for its reversal effect on growth of H4 cells at 133+5 ug/mL concentrations of L-aspargine and DL-threo-beta-fluoroaspartate; assay type: functional
Procedure, shortened: (§1)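 Rat hepatoma H4 cells seeded at 1.4×10^4 per 35-mm dish in MEM+. On day 4, fresh MEM+ was added, with treatments including L-aspartate or L-asparagine. Exposure 66 h, then total cell protein per dish measured by Lowry. Results expressed as % of untreated control protein, mean of duplicate dishes.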

H4 [2] = assay: Tested for its reversal effect on growth of H4 cells at 330+5 ug/mL concentrations of L-aspargine and DL-threo-beta-fluoroaspartate; assay type: functional
Procedure, shortened: (§2)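 H4 hepatoma cells seeded at 8×10^3 per 35-mm dish in F 10+ medium. On day 4, the medium was renewed and treatments started, including L-aspartate or L-asparagine. Incubation 72 h, then Lowry total cell protein per dish. Results reported as % of untreated control, mean of duplicate dishes.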

H4 (Rattus norvegicus) [3] = assay: Tested for its reversal effect on growth of H4 cells at 330 ug/mL concentrations of L-aspargine and DL-threo-beta-fluoroaspartate
[4] = system: 7800C1 (Rattus norvegicus); assay: Compound was tested for its uptake by the 7800C1 cells
[5] = Percent recovery form [C14]-labeled compound taken up by 7800C1 cells; assay type: ADME; settings: rat
Procedure, shortened: (§3)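 7800C₁ cells in 100-mm dishes in MEM⁺; on day 4 medium renewed, and 6 h later ¹⁴C-labeled amino acid added to duplicate dishes for 12 h. Washed cells fractionated with 10% trichloroacetic acid (3 h, 0 °C) into acid-soluble material, then hot 5% acid (82 °C, 30 min) to release nucleic acid, leaving a protein pellet on glass-fiber filter. Scintillation counting; nmol/10⁶ cells, mean of duplicates.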

Jensen sarcoma = assay: Compound was tested for its uptake by the Jensen sarcoma cells; assay type: functional, Rattus norvegicus
Procedure, shortened: (§4)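 Cells plated in 100-mm dishes in F 10⁺; on day 4 medium replaced with fresh F 10⁺, and 3 h later ¹⁴C-labeled amino acid added to duplicate dishes. 6 h incubation, then monolayer washed in cold 0.9% NaCl, cells scraped off, and radioactivity counted by liquid scintillation. Uptake expressed as nmol/10⁶ cells from cell counts on untreated dishes; mean of duplicates.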

H4 (Rattus norvegicus) [6] = assay: Compound was tested for its uptake by the H4 cells
MH1C1 = assay: Compound was tested for its uptake by the MH1C1 cells; assay type: functional; procedure, shortened: as §4
[7] = Distribution of radioactivity derived form [C14]-labeled compound taken up by 7800C1 cells; total uptake; assay type: ADME; procedure, shortened: as §3
H4 (Rattus norvegicus) [8] = assay: Tested for its reversal effect on growth of H4 cells at 133 ug/mL concentrations of L-aspargine and DL-threo-beta-fluoroaspartate
GH4-C1 = assay: Compound was tested for its uptake by the GH4C1 cells; assay type: functional, Rattus norvegicus; procedure, shortened: as §4
H4 [9] = assay: Tested for its reversal effect on growth of H4 cells at 330 + 40 ug/mL concentrations of L-aspargine and DL-threo-beta-fluoroaspartate; assay type: functional; procedure, shortened: as §2
H4 [10] = assay: Tested for its reversal effect on growth of H4 cells at 133 + 50 ug/mL concentrations of L-aspargine and DL-threo-beta-fluoroaspartate; assay type: functional; procedure, shortened: as §1
H4 [11] = assay: Tested for its reversal effect on growth of H4 cells at 133 + 5 ug/mL concentrations of L-aspargine and DL-threo-beta-fluoroaspartate; assay type: functional; procedure, shortened: as §1
H4 [12] = assay: Tested for its reversal effect on growth of H4 cells at 330 + 5 ug/mL concentrations of L-aspargine and DL-threo-beta-fluoroaspartate; assay type: functional; procedure, shortened: as §2

SMILES: NC(C(=O)O)C(F)C(=O)O.N[C@@H](CC(=O)O)C(=O)O (mixture of isomers)
- Cell protein in untreated control (H4 [1]): 79%
- Cell protein in untreated control (H4 [2]): 78%

SMILES: N[C@@H](CC(=O)O)C(=O)O [ASPARTIC ACID]
- Cell protein in untreated control (H4 (Rattus norvegicus) [3]): 77%
- Activity [4]: 13.2 nM (10e6*cells)-1
- Recovery [5]: 83%
- Activity (Jensen sarcoma): 0.4 nM (10e6*cells)-1
- Activity (H4 (Rattus norvegicus) [6]): 23.4 nM (10e6*cells)-1
- Activity (MH1C1): 0.5 nM (10e6*cells)-1
- Activity [7]: 21 nM (10e6*cells)-1
- Cell protein in untreated control (H4 (Rattus norvegicus) [8]): 115%
- Activity (GH4-C1): 1.1 nM (10e6*cells)-1

SMILES: NC(=O)C(F)[C@H](N)C(=O)O.NC(=O)C[C@H](N)C(=O)O (mixture of isomers; form 2)
- Cell protein in untreated control (H4 [9]): 80%
- Cell protein in untreated control (H4 [10]): 19%

SMILES: NC(=O)C[C@H](N)C(=O)O.NC(C(=O)O)C(F)C(=O)O (racemic)
- Cell protein in untreated control (H4 [11]): 0%
- Cell protein in untreated control (H4 [12]): 17%

From ChEMBL document CHEMBL1122055, “DL-threo-beta-Fluoroaspartate and DL-threo-beta-fluoroasparagine: selective cytotoxic agents for mammalian cells in culture” (J Med Chem, 1982)
